Source: ChEMBL document CHEMBL1132488, “On the bioactive conformation of NAN-190 (1) and MP3022 (2), 5-HT(1A) receptor antagonists” (J Med Chem, 1999)

Columns and labels:
Rattus norvegicus [1] = experiment: Induction of LLR(lower lip retraction) by the compound in rats at a dose of 32 mg/kg; format: functional
Summary of the method: (§1)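 Male Wistar rats, groups of 6, given compound alone ip as 1% Tween 80 suspension. Lower incisor visibility scored 0/0.5/1 at 15, 30 and 45 min after dosing, summed (max 3 per rat). Mean ± SEM versus vehicle, Newman–Keuls test; ED50 with range.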

Rattus norvegicus [2] = species on record: Rattus norvegicus; experiment: Induction of behavioral syndrome(FT: forepaw treading) by the compound in reserpine pretreated rats at a dose of 16.; format: functional
Summary of the method: (§2)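 Male Wistar rats (260–300 g) were given reserpine 1 mg/kg sc in saline 18 h before testing. Test compound was then given alone ip as a 1% Tween 80 suspension (2 mL/kg). FBP and FT were each scored 0–3 and summed (maximum 15). n=6 per group; mean ± SEM; Newman–Keuls test.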

Rattus norvegicus [3] = species on record: Rattus norvegicus; experiment: Effect on 8-OH-DAPT- induced behavioral syndrome(FT: forepaw treading) by the compound in reserpine pretreated rats at a dose of 8.; format: functional
Summary of the method: (§3)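 Reserpinized male Wistar rats (reserpine 1 mg/kg sc, 18 h before), groups of 6. Compound given ip in 1% Tween 80 60 min before 8-OH-DPAT 5 mg/kg sc. FBP/FT rated 0–3 at 3, 6, 9, 12 and 15 min after agonist, summed (max 15). Mean ± SEM; Newman–Keuls test; ED50 with range.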

Rattus norvegicus [4] = species on record: Rattus norvegicus; experiment: Dose Inducing behavioral syndrome(FT: forepaw treading) by the compound in reserpine pretreated rats.; format: functional
Summary of the method: (§4)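 Male Wistar rats (260–300 g), groups of 6, given reserpine 1 mg/kg sc 18 h before test. Compounds given ip as 1% Tween 80 suspension. FBP and FT rated 0–3 in 45-s sessions every 3 min, starting 3 min after dosing. Score summed over 5 periods (max 15 per symptom). Mean ± SEM; Newman–Keuls test.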

Rattus norvegicus [5] = experiment: Effect on 8-OH-DPAT-Induced LLR(lower lip retraction) in rats at a dose of 32 mg/kg; format: functional
Summary of the method: (§5)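 Male Wistar rats, groups of 6. Compound given ip in 1% Tween 80 45 min before 8-OH-DPAT 1 mg/kg sc. Lower incisor visibility scored 0/0.5/1 at 15, 30 and 45 min after agonist, summed (max 3). Mean ± SEM; Newman–Keuls test; ED50 with range.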

Rattus norvegicus [6] = species on record: Rattus norvegicus; experiment: Induction of behavioral syndrome(FT: forepaw treading) by the compound in reserpine pretreated rats at a dose of 4.; format: functional; summary of the method: as §2
Rattus norvegicus [7] = experiment: Effect on 8-OH-DPAT-Induced LLR(lower lip retraction) in rats at a dose of 16 mg/kg; format: functional; summary of the method: as §5
[8] = target: T1, 5-hydroxytryptamine receptor 1A (Rattus norvegicus, UniProt P19327); experiment: Ability to displace [3H]8-OH-DPAT from 5-hydroxytryptamine 1A receptor
T1 sequence (P19327 whole entry): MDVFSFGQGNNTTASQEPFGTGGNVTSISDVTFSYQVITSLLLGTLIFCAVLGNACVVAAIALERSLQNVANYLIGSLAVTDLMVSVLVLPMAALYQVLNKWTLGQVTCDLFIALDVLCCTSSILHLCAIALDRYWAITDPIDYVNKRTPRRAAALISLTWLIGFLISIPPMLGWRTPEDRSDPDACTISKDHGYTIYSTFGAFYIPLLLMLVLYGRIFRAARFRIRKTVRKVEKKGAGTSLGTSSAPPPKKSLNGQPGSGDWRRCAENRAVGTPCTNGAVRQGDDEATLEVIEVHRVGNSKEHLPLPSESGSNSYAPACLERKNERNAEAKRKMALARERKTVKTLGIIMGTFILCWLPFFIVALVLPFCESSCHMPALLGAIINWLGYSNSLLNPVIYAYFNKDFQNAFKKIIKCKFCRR
Summary of the method: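 Rat hippocampal membranes, [3H]8-OH-DPAT radioligand. Ki from at least three competition experiments, each with 10–14 drug concentrations run in triplicate. Ki calculated with the Cheng–Prusoff equation.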

Rattus norvegicus [9] = experiment: Induction of LLR(lower lip retraction) by the compound in rats at a dose of 8 mg/kg; format: functional; summary of the method: as §1
Rattus norvegicus [10] = species on record: Rattus norvegicus; experiment: Dose inhibiting 8-OH-DPAT-induced behavioral syndrome(FBP: flat body posture) by the compound in reserpine pretreated rats.
Rattus norvegicus [11] = species on record: Rattus norvegicus; experiment: Effect on 8-OH-DAPT- induced behavioral syndrome(FT: forepaw treading) by the compound in reserpine pretreated rats at a dose of 4.; format: functional; summary of the method: as §3
Rattus norvegicus [12] = species on record: Rattus norvegicus; experiment: Induction of behavioral syndrome(FBP: flat body posture) by the compound in reserpine pretreated rats at a dose of 4.; format: functional; summary of the method: as §2
Rattus norvegicus [13] = species on record: Rattus norvegicus; experiment: Effect on 8-OH-DAPT- induced behavioral syndrome(FBP: flat body posture) by the compound in reserpine pretreated rats at a dose of 4.; format: functional; summary of the method: as §3
Rattus norvegicus [14] = species on record: Rattus norvegicus; experiment: Induction of behavioral syndrome(FBP: flat body posture) by the compound in reserpine pretreated rats at a dose of 8.; format: functional; summary of the method: as §2
Rattus norvegicus [15] = species on record: Rattus norvegicus; experiment: Induction of behavioral syndrome(FBP: flat body posture) by the compound in reserpine pretreated rats at a dose of 16.; format: functional; summary of the method: as §4
Rattus norvegicus [16] = species on record: Rattus norvegicus; experiment: Effect on 8-OH-DAPT- induced behavioral syndrome(FBP: flat body posture) by the compound in reserpine pretreated rats at a dose of 8.; format: functional; summary of the method: as §3
Rattus norvegicus [17] = species on record: Rattus norvegicus; experiment: Effect on 8-OH-DAPT- induced behavioral syndrome(FBP: flat body posture) by the compound in reserpine pretreated rats at a dose of 16.; format: functional; summary of the method: as §3
Rattus norvegicus [18] = species on record: Rattus norvegicus; experiment: Effect on 8-OH-DAPT- induced behavioral syndrome(FT: forepaw treading) by the compound in reserpine pretreated rats at a dose of 16.; format: functional; summary of the method: as §3
Rattus norvegicus [19] = species on record: Rattus norvegicus; experiment: Induction of behavioral syndrome(FT: forepaw treading) by the compound in reserpine pretreated rats at a dose of 8.; format: functional; summary of the method: as §2
Rattus norvegicus [20] = experiment: Induction of LLR(lower lip retraction) by the compound in rats at a dose of 16 mg/kg; format: functional; summary of the method: as §1
Rattus norvegicus [21] = experiment: Effect on 8-OH-DPAT-Induced LLR(lower lip retraction) in rats at a dose of 8 mg/kg; format: functional; summary of the method: as §5
Rattus norvegicus [22] = species on record: Rattus norvegicus; experiment: Effective dose of the required to inhibit symptoms produced by 8-OH-DPAT; format: functional; summary of the method: as §3

Ki [8]: 72 nM
Compound: COc1ccccc1N1CCN(C2CCC(N3C(=O)[C@H]4CCCC[C@H]4C3=O)CC2)CC1 (some centres not stated)
LLR score (Rattus norvegicus [1]): 0.3
FT mean score (Rattus norvegicus [2]): 0.1
FT mean score (Rattus norvegicus [3]): 5.4
ED50 (Rattus norvegicus [4]): 7.3 mg/kg
LLR score (Rattus norvegicus [5]): 1.1
FT mean score (Rattus norvegicus [6]): 0.2
LLR score (Rattus norvegicus [7]): 1.6
LLR score (Rattus norvegicus [9]): 0.2
ED50 (Rattus norvegicus [10]): 11 mg/kg
FT mean score (Rattus norvegicus [11]): 9.2
FBP mean score (Rattus norvegicus [12]): 0.2
FBP mean score (Rattus norvegicus [13]): 11.6
FBP mean score (Rattus norvegicus [14]): 0.1
FBP mean score (Rattus norvegicus [15]): 0.1
FBP mean score (Rattus norvegicus [16]): 9.8
FBP mean score (Rattus norvegicus [17]): 3.2
FT mean score (Rattus norvegicus [18]): 2
FT mean score (Rattus norvegicus [19]): 0.2
LLR score (Rattus norvegicus [20]): 0.3
LLR score (Rattus norvegicus [21]): 2.3
ED50 (Rattus norvegicus [22]): 20 mg/kg
